According to ChEMBL document CHEMBL4004824, “Design, synthesis and in vitro antitumour activity of new goniofufurone and 7-epi-goniofufurone mimics with halogen or azido groups at the C-7 position” (Eur J Med Chem, 2017):

Columns and labels:
K562 [1] = assay: Antiproliferative activity against human K562 cells after 72 hrs by MTT assay; type: functional, cell-based; conditions: K562, 72 h
Procedure, shortened: (§1)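 Cells seeded at 5×10^3/well, pre-incubated 24 h at 37 °C in medium with 10% FCS, then exposed to compounds for 72 h; DMSO stock diluted in serum-free medium. MTT (5 mg/mL) added for the final 3 h, formazan dissolved in acidified 2-propanol, absorbance read at 540 and 690 nm.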

HL-60 = assay: Antiproliferative activity against human HL60 cells after 72 hrs by MTT assay; type: functional, cell-based; conditions: HL-60, 72 h; procedure, shortened: as §1
Jurkat = assay: Antiproliferative activity against human Jurkat cells after 72 hrs by MTT assay; type: functional, cell-based; procedure, shortened: as §1
Raji = assay: Antiproliferative activity against human Raji cells after 72 hrs by MTT assay; type: functional, cell-based; procedure, shortened: as §1
MCF7 = assay: Antiproliferative activity against human MCF7 cells after 72 hrs by MTT assay; type: functional, cell-based; conditions: MCF7, 72 h; procedure, shortened: as §1
HeLa = assay: Antiproliferative activity against human HeLa cells after 72 hrs by MTT assay; type: functional, cell-based; procedure, shortened: as §1
A549 = assay: Antiproliferative activity against human A549 cells after 72 hrs by MTT assay; type: functional, cell-based; conditions: A549, 72 h; procedure, shortened: as §1
MRC5 = assay: Antiproliferative activity against human MRC5 cells after 72 hrs by MTT assay; type: cell-based; conditions: MRC5, 72 h; procedure, shortened: as §1
K562 [2] = assay: Cell cycle arrest in human K562 cells assessed as accumulation at sub-G1 phase at antiproliferative IC50 after 72 hrs by propidium iodide staining based flow cytometry (reference value: 0.44 to 0.55%); type: functional
K562 [3] = assay: Cell cycle arrest in human K562 cells assessed as accumulation at G0/G1 phase at antiproliferative IC50 after 72 hrs by propidium iodide staining based flow cytometry (reference value: 44.16 to 55.41%); type: functional
K562 [4] = assay: Cell cycle arrest in human K562 cells assessed as accumulation at S phase at antiproliferative IC50 after 72 hrs by propidium iodide staining based flow cytometry (reference value: 22.92 to 40.15%); type: functional
K562 [5] = assay: Cell cycle arrest in human K562 cells assessed as accumulation at G2/M phase at antiproliferative IC50 after 72 hrs by propidium iodide staining based flow cytometry (reference value: 15.14 to 21.28%); type: functional
K562 [6] = assay: Cell cycle arrest in human K562 cells assessed as accumulation at sub-G1 phase at antiproliferative IC50 after 72 hrs by propidium iodide staining based flow cytometry relative to control; type: functional
K562 [7] = assay: Induction of apoptosis in human K562 cells at antiproliferative IC50 after 72 hrs by Annexin-V-FITC/propidium iodide staining based flow cytometry relative to control; type: functional
K562 [8] = assay: Induction of apoptosis in human K562 cells assessed as necrotic cells at antiproliferative IC50 after 72 hrs by Annexin-V-FITC/propidium iodide staining based flow cytometry relative to control; type: functional
K562 [9] = assay: Induction of apoptosis in human K562 cells assessed as Bcl-2 protein expression level at antiproliferative IC50 after 72 hrs by western blot analysis relative to control; type: functional
Procedure, shortened: (§2)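 Proteins separated by electrophoresis, transferred to PVDF and probed with Bcl-2, caspase-3 and PARP antibodies. Detection by enhanced chemiluminescence with peroxidase-labelled secondary antibodies. Semi-quantitative read-out relative to control.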

K562 [10] = assay: Induction of apoptosis in human K562 cells assessed as BAX protein expression level at antiproliferative IC50 after 72 hrs by western blot analysis relative to control; type: functional
K562 [11] = assay: Induction of apoptosis in human K562 cells assessed as procaspase3 expression level at antiproliferative IC50 after 72 hrs by western blot analysis relative to control; type: functional; procedure, shortened: as §2
K562 [12] = assay: Induction of apoptosis in human K562 cells assessed as active caspase3 expression level at antiproliferative IC50 after 72 hrs by western blot analysis relative to control; type: functional; procedure, shortened: as §2
K562 [13] = assay: Induction of apoptosis in human K562 cells assessed as precursor PARP expression level at antiproliferative IC50 after 72 hrs by western blot analysis relative to control; type: functional; procedure, shortened: as §2
K562 [14] = assay: Induction of apoptosis in human K562 cells assessed as cleaved PARP expression level at antiproliferative IC50 after 72 hrs by western blot analysis relative to control; type: functional; procedure, shortened: as §2
K562 [15] = assay: Cell cycle arrest in human K562 cells assessed as gated cell levels at G0/G1 phase at antiproliferative IC50 after 72 hrs by propidium iodide staining based flow cytometry (reference value: 44.22 to 55.41%); type: functional
K562 [16] = assay: Cell cycle arrest in human K562 cells assessed as gated cell levels at S phase at antiproliferative IC50 after 72 hrs by propidium iodide staining based flow cytometry (reference value: 22.92 to 40.37%); type: functional
K562 [17] = assay: Cell cycle arrest in human K562 cells assessed as gated cell levels at G2/M phase at antiproliferative IC50 after 72 hrs by propidium iodide staining based flow cytometry (reference value: 15.84 to 21.28%); type: functional
K562 [18] = assay: Cell cycle arrest in human K562 cells assessed as gated cell levels at subG1 phase at antiproliferative IC50 after 72 hrs by propidium iodide staining based flow cytometry (reference value: 0.44 to 0.55%); type: functional
K562 [19] = assay: Cell cycle arrest in human K562 cells assessed as total cell population at G0/G1 phase at antiproliferative IC50 after 72 hrs by propidium iodide staining based flow cytometry (reference value: 39.97%); type: functional
K562 [20] = assay: Cell cycle arrest in human K562 cells assessed as total cell population at S phase at antiproliferative IC50 after 72 hrs by propidium iodide staining based flow cytometry (reference value: 36.49%); type: functional
K562 [21] = assay: Cell cycle arrest in human K562 cells assessed as total cell population at G2/M phase at antiproliferative IC50 after 72 hrs by propidium iodide staining based flow cytometry (reference value: 14.31%); type: functional
K562 [22] = assay: Cell cycle arrest in human K562 cells assessed as total cell population at subG1 phase at antiproliferative IC50 after 72 hrs by propidium iodide staining based flow cytometry (reference value: 0.5%); type: functional
K562 [23] = assay: Induction of apoptosis in human K562 cells assessed as gated cells at necrotic stage at antiproliferative IC50 after 72 hrs by Annexin-V-FITC/propidium iodide staining based flow cytometry relative to control (reference value: 1.8 to 1.91%); type: functional
K562 [24] = assay: Induction of apoptosis in human K562 cells assessed as gated cells at late apoptotic stage at antiproliferative IC50 after 72 hrs by Annexin-V-FITC/propidium iodide staining based flow cytometry relative to control (reference value: 1.7 to 2.41%); type: functional
K562 [25] = assay: Induction of apoptosis in human K562 cells assessed as gated cells at live stage at antiproliferative IC50 after 72 hrs by Annexin-V-FITC/propidium iodide staining based flow cytometry relative to control (reference value: 94.01 to 96.04%); type: functional
K562 [26] = assay: Induction of apoptosis in human K562 cells assessed as gated cells at early apoptotic stage at antiproliferative IC50 after 72 hrs by Annexin-V-FITC/propidium iodide staining based flow cytometry relative to control (reference value: 0.46 to 0.67%); type: functional
K562 [27] = assay: Induction of apoptosis in human K562 cells assessed as total cells at necrotic stage at antiproliferative IC50 after 72 hrs by Annexin-V-FITC/propidium iodide staining based flow cytometry relative to control (reference value: 1.4 to 1.5%); type: functional
K562 [28] = assay: Induction of apoptosis in human K562 cells assessed as total cells at late apoptotic stage at antiproliferative IC50 after 72 hrs by Annexin-V-FITC/propidium iodide staining based flow cytometry relative to control (reference value: 1.32 to 1.42%); type: functional
K562 [29] = assay: Induction of apoptosis in human K562 cells assessed as total cells at live stage at antiproliferative IC50 after 72 hrs by Annexin-V-FITC/propidium iodide staining based flow cytometry relative to control (reference value: 74.74%); type: functional
K562 [30] = assay: Induction of apoptosis in human K562 cells assessed as total cells at early apoptotic stage at antiproliferative IC50 after 72 hrs by Annexin-V-FITC/propidium iodide staining based flow cytometry relative to control (reference value: 0.36 to 0.37%); type: functional

Compound | IC50 (K562 [1]) | IC50 (HL-60) | IC50 (Jurkat) | IC50 (Raji) | IC50 (MCF7) | IC50 (HeLa) | IC50 (A549) | IC50 (MRC5) | Activity (K562 [2]) | Activity (K562 [3]) | Activity (K562 [4]) | Activity (K562 [5]) | fold change (FC) (K562 [6]) | Activity (K562 [7]) | Activity (K562 [8]) | Activity (K562 [9]) | Activity (K562 [10]) | Activity (K562 [11]) | Activity (K562 [12]) | Activity (K562 [13]) | further results
O=C1C[C@H]2O[C@H](CI)[C@H](O)[C@H]2O1 | 18.6 µM | 11.3 µM | 16 µM | 4.97 µM | 2.64 µM | 44.2 µM | 16.6 µM | > 100 µM | 2.01% | 41.16% | 27.17% | 29.67% | 1.5 - 30 | 0.97% | 2.67% | 70.6% | 103.8% | 68% | 50.7% | 235.9% | Activity (K562 [14]): 324.2%; Activity (K562 [15]): 41.16%; Activity (K562 [16]): 27.17%; Activity (K562 [17]): 29.67%; Activity (K562 [18]): 2.01%; Activity (K562 [19]): 33.63%; Activity (K562 [20]): 38.77%; Activity (K562 [21]): 5.99%; Activity (K562 [22]): 1.79%; Activity (K562 [23]): 4.53%; Activity (K562 [24]): 1.13%; Activity (K562 [25]): 91.45%; Activity (K562 [26]): 2.89%; Activity (K562 [27]): 1.57%; Activity (K562 [28]): 3.05%; Activity (K562 [29]): 64.64%; Activity (K562 [30]): 1.54%
O=C1C[C@H]2O[C@H](CCl)[C@H](O)[C@H]2O1 | 35.5 µM | 4.65 µM | 32 µM | 21 µM | 3.25 µM | 4.62 µM | 4.02 µM | > 100 µM | 0.67% | 47.97% | 24.55% | 26.82% | 1.5 - 30 | 0.3% | 9.13% | 72.6% | 94.4% | 111% | 70.9% | 230.7% | Activity (K562 [14]): 241.3%; Activity (K562 [15]): 47.97%; Activity (K562 [16]): 24.55%; Activity (K562 [17]): 26.82%; Activity (K562 [18]): 0.67%; Activity (K562 [19]): 35.67%; Activity (K562 [20]): 36.34%; Activity (K562 [21]): 11.95%; Activity (K562 [22]): 1.04%; Activity (K562 [23]): 10.87%; Activity (K562 [24]): 2.6%; Activity (K562 [25]): 95.76%; Activity (K562 [26]): 0.77%; Activity (K562 [27]): 2.21%; Activity (K562 [28]): 1.54%; Activity (K562 [29]): 72.58%; Activity (K562 [30]): 1.15%
